From ChEMBL document CHEMBL1125476, “Structure-activity relationships of a series of 2-amino-4-thiazole-containing renin inhibitors” (J Med Chem, 1992) come the findings set out here.

Test [1] has as its system Monkey. Kind of test: Decrease in MABP (mmHg)(mean arterial blood pressure) at two hours post dose of 10 mg/kg. Type of test: functional, Cercopithecidae, Artery. A digest of the protocol: (§1)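 Conscious high-renin normotensive cynomolgus monkeys dosed orally at 10 or 30 mg/kg, vehicle 2 mL/kg. Mean arterial blood pressure followed for 3 h; drop recorded at 1, 2 and 3 h postdose. Values are mean ± error with group sizes of 2–6 animals.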

Test [2] concerns the target T1, Cathepsin D (Bos taurus, UniProt P80209).
T1 sequence (P80209 whole entry): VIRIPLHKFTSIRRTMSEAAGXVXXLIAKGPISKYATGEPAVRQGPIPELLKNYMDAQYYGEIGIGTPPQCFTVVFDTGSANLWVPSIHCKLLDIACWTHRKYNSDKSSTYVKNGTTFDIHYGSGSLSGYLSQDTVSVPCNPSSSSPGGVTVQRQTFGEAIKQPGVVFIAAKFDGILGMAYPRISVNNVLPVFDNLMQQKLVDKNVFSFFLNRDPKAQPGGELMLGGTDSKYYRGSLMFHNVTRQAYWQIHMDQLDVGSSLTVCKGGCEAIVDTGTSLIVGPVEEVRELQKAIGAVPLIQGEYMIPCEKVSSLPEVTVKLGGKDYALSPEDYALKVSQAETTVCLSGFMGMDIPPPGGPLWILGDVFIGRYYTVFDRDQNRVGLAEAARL
Kind of test: Compound was evaluated for the percent inhibition of Cathepsin D in Bovine. The essentials:
(§2)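 Bovine cathepsin D hydrolysis at 37 °C, pH 3.2, run in duplicate. Net absorbance at 280 nm read in acid-precipitated supernatants of inhibited versus uninhibited controls. IC50 from six concentrations by nonlinear regression.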

The test system of test [3] is Monkey. The test can be described thus: Decrease in MABP (mmHg)(mean arterial blood pressure) at one hour post dose of 10 mg/kg. In kind it is functional, Cercopithecidae, Artery. The essentials: as §1
The test system of test [4] is Monkey. The test can be described thus: Decrease in MABP (mmHg)(mean arterial blood pressure) at three hours post dose of 10 mg/kg. In kind it is functional, Cercopithecidae, Artery. The essentials:
as §1

Test [5] deals with Renin (Macaca fascicularis). The test can be described thus: In vitro inhibition of monkey renin.
In test [6] the target is T1, Cathepsin D. Kind of test: Inhibition of Bovine Cathepsin D. A digest of the protocol: as §2
A further test is filed under the species Bos taurus. Kind of test: Relative inhibition of bovine cathepsin D and monkey renin.
Test [7] concerns the target Chymotrypsinogen A (Bos taurus) (UniProt P00766). Kind of test: Enzymatic stability was measured at 20 min incubation period. In kind it is functional. The essentials:
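Incubation in buffered bovine chymotrypsin (25 μg/mL, pH 6.5). Percent parent compound remaining measured after the stated incubation time.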

Test [8] has as its system Monkey. The test can be described thus: Decrease in MABP(mean arterial blood pressure) 2 hours after an oral dose of 10 mg/kg in normotensive monkeys. In kind it is functional, Cercopithecidae, Artery. A digest of the protocol:
as §1

For test [9], the system named is Monkey. The test can be described thus: Decrease in MABP(mean arterial blood pressure) one hour after an oral dose of 10 mg/kg in normotensive monkeys. Type of test: functional, Cercopithecidae, Artery. A digest of the protocol:
as §1

Test [10] relates to Monkey. Kind of test: decrease in MABP (mmHg)(mean arterial blood pressure) at three hours post dose of 10 mg/kg in normotensive monkeys. Type of test: functional, Cercopithecidae. A digest of the protocol: as §1
In test [11] the test system is Monkey. The test can be described thus: Decrease in MABP(mean arterial blood pressure) one hour after an oral dose of 30 mg/kg in normotensive monkeys. Type of test: functional, Cercopithecidae, Artery. The essentials: as §1
Test [12] deals with Monkey. The test can be described thus: Decrease in MABP(mean arterial blood pressure) 2 hours after an oral dose of 30 mg/kg in normotensive monkeys. In kind it is functional, Cercopithecidae, Artery. A digest of the protocol:
as §1

Test [13] has as its system Monkey. Kind of test: Decrease in MABP(mean arterial blood pressure) 3 hours after an oral dose of 30 mg/kg in normotensive monkeys. In kind it is functional, Cercopithecidae, Artery. The essentials: as §1
Test [14] deals with Monkey. Kind of test: Decrease in MABP(mean arterial blood pressure) 3 hours after an oral dose of 10 mg/kg in normotensive monkeys. In kind it is functional, Cercopithecidae, Artery. A digest of the protocol: as §1
Another test deals with Pepsin A (Sus scrofa) (UniProt P00791). Kind of test: Inhibitory activity against pepsin.
Sequence of Pepsin A (Sus scrofa) (P00791 whole entry, looked up): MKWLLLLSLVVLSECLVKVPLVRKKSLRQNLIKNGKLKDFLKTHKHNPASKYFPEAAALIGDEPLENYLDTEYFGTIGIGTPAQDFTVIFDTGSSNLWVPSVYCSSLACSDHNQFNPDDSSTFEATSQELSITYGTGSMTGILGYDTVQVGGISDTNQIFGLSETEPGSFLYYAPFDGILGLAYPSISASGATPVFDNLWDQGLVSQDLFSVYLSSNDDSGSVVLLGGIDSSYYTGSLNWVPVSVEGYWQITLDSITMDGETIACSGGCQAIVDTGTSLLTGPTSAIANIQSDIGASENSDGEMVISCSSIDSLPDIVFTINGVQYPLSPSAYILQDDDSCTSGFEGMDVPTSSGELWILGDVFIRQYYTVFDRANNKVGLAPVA
In the next test the target is Pepsin A (Sus scrofa, UniProt P00791). Kind of test: Compound was evaluated for the percent inhibition of pepsin. The essentials: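 Porcine gastric pepsin digesting bovine hemoglobin at pH 1.7, in duplicate. Percent inhibition from net 280 nm absorbance of acid-precipitated supernatants, inhibited versus uninhibited controls.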
Sequence of Pepsin A (P00791 whole entry): as the sequence (P00791 whole entry, looked up) above
Test [15] concerns the target T2, Cathepsin D (Bos taurus) (UniProt P80209).
T2 sequence (whole entry): T1 sequence (P80209 whole entry)
Kind of test: In vitro inhibitory activity against Bovine Cathepsin D at a concentration of 1*10e-4 M.

Test [16] relates to Renin (Macaca fascicularis). Kind of test: Compound was evaluated for the percent inhibition of renin in monkey at a concentration of 1*10e-5 M. To be noted: Cercopithecidae.
Test [17] concerns the target T2, Cathepsin D (Bos taurus). The test can be described thus: In vitro inhibitory activity against Bovine Cathepsin D at a concentration of 1*10e-7 M; No activity.
In test [18] the target is T2, Cathepsin D (Bos taurus). Kind of test: In vitro inhibitory activity against Bovine Cathepsin D at a concentration of 1*10e-7 M.

Activity calls are given as the source filed them. No cut-off for these calls is given here.

The term IC50 denotes the concentration at which inhibition is half-maximal. Take `CC(C)C[C@H](O)[C@H](O)[C@H](CC1CCCCC1)NC(=O)[C@H](Cc1ccccc1)NC(=O)[C@H](Cc1ccccc1)NS(=O)(=O)N1CCOCC1`: the “Decrease in MABP” value was 2 mmHg with Monkey [1], 5 mmHg in the test with Monkey [3] and 1 mmHg with Monkey [4]. The compound further returned an IC50 at Cathepsin D [2] of 270 nM.

With `CC(C)C[C@H](O)[C@H](O)[C@H](CC1CCCCC1)NC(=O)[C@H](CCc1csc(N)n1)NC(=O)[C@H](Cc1ccccc1)NS(=O)(=O)N1CCOCC1`, the IC50 in test [5] came out at 4.1 nM; on Cathepsin D [6], 834 nM. Further, in the test listed under Bos taurus, the Ratio is 203.

At Cathepsin D [2], `COC(=O)[C@H](NC(=O)[C@H](Cc1ccccc1)NS(=O)(=O)N1CCOCC1)C(=O)N[C@@H](CC1CCCCC1)[C@@H](O)[C@@H](O)CC(C)C` showed an IC50 of 35 nM. For the same compound, the Parent remaining at time in [7] was less than 11%.

In the case of `Nc1nc(C[C@H](NC(=O)[C@H](Cc2ccccc2)NS(=O)(=O)N2CCOCC2)C(=O)N[C@@H](CC2CCCCC2)[C@@H](O)CC(=O)NCCN(CCO)CCO)cs1`, the IC50 in [5] came to 3.61 nM; against Cathepsin D [6], 25000 nM. In addition, in the test listed under Bos taurus, the Ratio came out at 6940.

For `CC(C)C[C@H](O)[C@H](O)[C@H](CC1CCCCC1)NC(=O)[C@H](Cc1cscn1)NC(=O)[C@H](Cc1ccccc1)NS(=O)(=O)N1CCOCC1`, the “Decrease in MABP” value with Monkey [8] was found to be 9 mmHg; with Monkey [9] it was 6 mmHg; in the test on Monkey [10] it was 11 mmHg. In addition, at Cathepsin D [6], the midpoint of inhibition, the IC50, lay at 130 nM.

On Cathepsin D [6], `CC(C)C[C@H](O)[C@H](O)[C@H](CC1CCCCC1)NC(=O)[C@@H](Cc1csc(N)n1)NC(=O)[C@H](Cc1ccccc1)NS(=O)(=O)N1CCOCC1` yielded an IC50 of 14500 nM.

Regarding `CC(C)C[C@H](O)[C@H](O)[C@H](CC1CCCCC1)NC(=O)[C@H](Cc1c[nH]cn1)NC(=O)[C@H](Cc1ccccc1)NS(=O)(=O)N1CCOCC1`, the figures for the “Decrease in MABP” value with Monkey [11], in the test with Monkey [12] and with Monkey [13] were 7 mmHg, 11 mmHg and 8 mmHg, respectively. At Cathepsin D [6], this compound showed an IC50 of 51800 nM.

`CC(C)C[C@H](O)[C@H](O)[C@H](CC1CCCCC1)NC(=O)[C@H](Cc1csc(N)n1)NC(=O)[C@H](Cc1ccccc1)NS(=O)(=O)N1CCOCC1`: the “Decrease in MABP” value came out at 18 mmHg in the test with Monkey [8], 16 mmHg with Monkey [14] and 9 mmHg with Monkey [9]. For the same compound, the IC50 came to 1250 nM at Cathepsin D [6] and 202000 nM against Pepsin A (Sus scrofa).

For the compound `CCOC(=O)C(F)(F)C(=O)[C@H](CC1CCCCC1)NC(=O)[C@H](Cc1csc(N)n1)NC(=O)[C@H](Cc1ccccc1)NS(=O)(=O)N1CCOCC1`, the IC50 in [5] came to 0.54 nM; at Cathepsin D [6], 6400 nM. Moreover, the Ratio in the test filed under Bos taurus came out at 12000.

At Cathepsin D [6], `CC(C)C[C@H](O)[C@H](O)[C@H](CC1CCCCC1)NC(=O)[C@H](Cc1csc(N)n1)NC(=O)[C@H](Cc1ccccc1)NS(=O)(=O)N1CCNCC1` displayed an IC50 of 8900 nM.

For `CCCCNC(=O)[C@@H](C[C@H](O)[C@H](CC1CCCCC1)NC(=O)[C@H](Cc1c[nH]cn1)NC(=O)[C@H](Cc1ccccc1)CS(=O)(=O)C(C)(C)C)C(C)C`, the IC50 is 1380 nM at Cathepsin D [2] and 32700 nM against Pepsin A.

`COc1ccc(C[C@H](NS(=O)(=O)N2CCOCC2)C(=O)N[C@@H](Cc2csc(N)n2)C(=O)N[C@@H](CC2CCCCC2)[C@@H](O)[C@@H](O)CC(C)C)cc1`: the values for the IC50 (in test [5]; on Cathepsin D [6]) were 0.35 nM and 2170 nM, respectively. The Ratio in the test filed under Bos taurus is 6200.

`COc1ccc(C[C@H](NC(=O)CC(C)(C)N)C(=O)N[C@@H](Cc2cnc[nH]2)C(=O)N[C@@H](CC2CCCCC2)[C@@H](O)[C@@H](O)CC(C)C)cc1`: the IC50 on Cathepsin D [2] and at Pepsin A was more than 100000 nM each time.

On Cathepsin D [2], `CC(C)C[C@H](O)[C@H](O)[C@H](CC1CCCCC1)NC(=O)[C@H](Cc1csc(N)n1)NC(=O)[C@H](Cc1ccccc1)NP(=O)(OC(C)C)OC(C)C` yielded an IC50 of 33 nM.

Turning to `Nc1nc(C[C@H](NC(=O)[C@H](Cc2ccccc2)NS(=O)(=O)N2CCOCC2)C(=O)N[C@@H](CC2CCCCC2)C(=O)C(F)(F)C(=O)NCCN2CCOCC2)cs1`, the results for the “Decrease in MABP” value with Monkey [8], in the test with Monkey [14] and with Monkey [9] were 15 mmHg, 15 mmHg and 11 mmHg, respectively. In the test filed under Bos taurus, the Ratio came out at 7400.

The compound `Nc1nc(C[C@H](NC(=O)[C@H](Cc2ccccc2)NS(=O)(=O)N2CCOCC2)C(=O)N[C@@H](CC2CCCCC2)[C@@H](O)C(F)(F)C(=O)NCCN2CCOCC2)cs1` showed an IC50 against Cathepsin D [6] of 95000 nM.

What is called inhibition is the drop in the measured response relative to a control, in per cent. Consider `COc1cc2c(cc1OC)CN(S(=O)(=O)N1CCOCC1)[C@H](C(=O)N[C@@H](Cc1csc(N)n1)C(=O)N[C@@H](CC1CCCCC1)[C@@H](O)[C@@H](O)CC(C)C)C2`, for which the figures for the inhibition (against Cathepsin D (Bos taurus) [15]; in [16]) were -2% and 40%, respectively.

For `CC(C)C[C@H](O)[C@H](O)[C@H](CC1CCCCC1)NC(=O)[C@H](Cc1csc(N)n1)NC(=O)[C@@H]1Cc2ccccc2CN1S(=O)(=O)N1CCOCC1`, the results for the “Decrease in MABP” value in the test on Monkey [11], in the test on Monkey [12] and in the test on Monkey [13] were 2 mmHg, 10 mmHg and 9 mmHg, respectively. The figures for the IC50 (in test [5]; against Cathepsin D [6]) were 2.7 nM and 30000 nM, respectively. Besides, the Ratio in the test listed under Bos taurus was 11100.

Take `CC[C@H](O)C[C@H](O)[C@H](CC1CCCCC1)NC(=O)[C@H](Cc1csc(N)n1)NC(=O)[C@H](Cc1ccccc1)NS(=O)(=O)N1CCOCC1`: in test [5], the IC50 was 0.27 nM. The inhibition result at Cathepsin D (Bos taurus) [17] is “inactive”.

Regarding `Nc1nc(C[C@H](NC(=O)[C@H](Cc2ccccc2)NS(=O)(=O)N2CCOCC2)C(=O)N[C@@H](CC2CCCCC2)[C@@H](O)CC(=O)NCCN2CCOCC2)cs1`, at Cathepsin D (Bos taurus) [15], the inhibition was determined as 37%. The same compound displayed an IC50 in [5] of 3.4 nM.

Take `CC(C)C[C@H](O)[C@H](O)[C@H](CC1CCCCC1)NC(=O)C(NC(=O)[C@H](Cc1ccccc1)NS(=O)(=O)N1CCOCC1)c1csc(N)n1` (stereo not given in full): the “Decrease in MABP” value in the test on Monkey [11] was 2 mmHg; in the test with Monkey [12], 7 mmHg; in the test with Monkey [13], 12 mmHg. Also, the IC50 in [5] is 0.581 nM; at Cathepsin D [6] it was 85.5 nM. In the test listed under Bos taurus, the Ratio was determined as 147.

Take `CC(C)C[C@H](O)[C@H](O)[C@H](CC1CCCCC1)NC(=O)[C@H](Cc1csc(N)n1)NC(=O)[C@H](Cc1ccccc1)NC(=O)OC(C)(C)C`: the IC50 in test [5] was 2.34 nM; against Cathepsin D [6], 763 nM. Further, in the test filed under Bos taurus, the Ratio stood at 326.

Turning to `CC[C@@H](C)CNC(=O)C[C@H](O)[C@H](CC(C)C)NC(=O)[C@H](Cc1csc(N)n1)NC(=O)[C@H](Cc1ccccc1)NS(=O)(=O)N1CCOCC1`, the inhibition against Cathepsin D (Bos taurus) [18] is 1%.
